Calls of active or inactive are those of the source. The calls are words filed in the database; no cut-off is given here.
Assays:
HOS [1] = assay: Induction of apoptosis in HOS cells at 1 to 2 uM after 48 hrs by Hoechst 33258 staining-based fluorescence microscopic analysis; type: functional, cell-based; details: Homo sapiens
Summary of the method: (§1)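 Dissociated sarcospheres seeded on glass coverslips in complete IMDM and exposed to 0.5, 1 and 2 μM for 48 h; untreated cells as negative control. Fixed in methanol/acetic acid (3:1), then stained with 2.25 μg/mL Hoechst 33258 for 10 min at rt in the dark. Apoptotic-body nuclei counted over at least five fields (20× objective) and reported as percentage of cells.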

MG-63 [2] = assay: Induction of apoptosis in human MG63 cells assessed as formation of apoptotic bodies after 48 hrs by Hoechst 33258 staining-based fluorescence microscopic analysis; type: functional, cell-based; summary of the method: as §1
[3] = target: Histone deacetylase (Homo sapiens) (UniProt Q13547+O15379+Q9UBN7+Q92769+Q9UQL6+Q8WUI4+Q9BY41+Q96DB2+P56524+Q9UKV0+Q969S8); details: MG-63, 0.5 to 2 uM
MG-63 [4] = assay: Antiproliferative activity against human MG63 cells after 24 to 72 hrs by […] dye exclusion assay; type: functional, cell-based
Summary of the method: (§2)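 Sarcosphere-derived CSCs, dissociated to single cells, plated at 50000/well in complete IMDM for adhesion. After 24 h, exposed to 0.5, 1 and 2 μM. Viable cells counted by dye exclusion at 24, 48 and 72 h. Growth inhibition is expressed relative to DMSO-treated controls. Three experiments in duplicate.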

[5] = target: T1, Protein deacetylase HDAC6 (Homo sapiens) (UniProt Q9UBN7); assay: Inhibition of HDAC6 in human MG63 cells assessed as upregulation of acetyl-tubulin level at 0.5 to 2 uM after 24 hrs by Western blot analysis relative to control; type: cell-based; details: MG-63
T1 sequence (whole entry): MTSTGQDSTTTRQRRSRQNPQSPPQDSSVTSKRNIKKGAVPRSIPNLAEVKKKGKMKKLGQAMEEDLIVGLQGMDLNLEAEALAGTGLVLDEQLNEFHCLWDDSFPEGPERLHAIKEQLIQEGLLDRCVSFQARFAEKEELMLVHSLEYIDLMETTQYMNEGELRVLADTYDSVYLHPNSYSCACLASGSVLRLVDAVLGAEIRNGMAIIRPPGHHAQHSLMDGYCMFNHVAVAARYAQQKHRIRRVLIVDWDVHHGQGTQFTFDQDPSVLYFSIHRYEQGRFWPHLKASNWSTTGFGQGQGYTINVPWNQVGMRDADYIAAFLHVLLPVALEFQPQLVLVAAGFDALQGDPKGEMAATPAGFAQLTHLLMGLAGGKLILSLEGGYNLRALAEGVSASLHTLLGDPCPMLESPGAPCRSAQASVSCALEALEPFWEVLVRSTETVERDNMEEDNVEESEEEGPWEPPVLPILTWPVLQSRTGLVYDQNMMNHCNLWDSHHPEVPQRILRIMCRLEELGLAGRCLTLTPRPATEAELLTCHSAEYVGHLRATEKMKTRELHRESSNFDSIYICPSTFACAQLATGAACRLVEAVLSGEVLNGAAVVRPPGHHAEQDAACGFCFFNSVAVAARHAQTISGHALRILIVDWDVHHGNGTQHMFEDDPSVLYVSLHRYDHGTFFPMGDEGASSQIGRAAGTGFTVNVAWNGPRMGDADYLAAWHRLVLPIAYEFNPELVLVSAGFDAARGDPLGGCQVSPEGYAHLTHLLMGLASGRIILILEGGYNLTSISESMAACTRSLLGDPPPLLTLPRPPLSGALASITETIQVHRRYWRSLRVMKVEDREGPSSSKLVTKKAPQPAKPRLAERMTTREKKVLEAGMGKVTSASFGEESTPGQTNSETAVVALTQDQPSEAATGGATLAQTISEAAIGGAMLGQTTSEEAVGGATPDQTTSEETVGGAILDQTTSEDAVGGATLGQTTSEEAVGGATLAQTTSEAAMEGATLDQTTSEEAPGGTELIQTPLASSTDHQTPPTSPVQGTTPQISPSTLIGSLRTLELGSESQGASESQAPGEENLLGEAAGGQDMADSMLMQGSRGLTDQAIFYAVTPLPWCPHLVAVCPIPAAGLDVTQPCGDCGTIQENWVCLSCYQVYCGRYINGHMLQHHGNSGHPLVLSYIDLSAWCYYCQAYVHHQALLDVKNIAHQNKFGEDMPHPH
Summary of the method: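 MG-63 sarcosphere-derived CSCs treated 24 h with 0.5 and 2 μM. Acetyl-tubulin measured by Western blot with densitometry normalized to TBP and expressed as index versus negative control.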

SK-ES1 = assay: Cytotoxicity against human SK-ES-1 cells assessed as cell viability after 72 hrs by MTT assay; type: functional, cell-based
Summary of the method: (§3)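 Sarcosphere-derived CSC cultures exposed 72 h to concentrations from 100 μM down to 0.1 μM. Viability compared with DMSO-only treated cells. IC50 calculated by linear regression.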

A673 = assay: Antiproliferative activity against human A673 cells after 24 to 72 hrs by […] dye exclusion assay; type: functional, cell-based; summary of the method: as §2
HOS [6] = assay: Cytotoxicity against HOS cells assessed as cell viability after 72 hrs by MTT assay; type: functional, cell-based; details: Homo sapiens; summary of the method: as §3
Histone deacetylase 9 = Histone deacetylase 9 (Homo sapiens, UniProt Q9UKV0); assay: Inhibition of recombinant HDAC9 (unknown origin) by homogeneous fluorescence release assay
Histone deacetylase 9, sequence (Q9UKV0 whole entry, canonical isoform): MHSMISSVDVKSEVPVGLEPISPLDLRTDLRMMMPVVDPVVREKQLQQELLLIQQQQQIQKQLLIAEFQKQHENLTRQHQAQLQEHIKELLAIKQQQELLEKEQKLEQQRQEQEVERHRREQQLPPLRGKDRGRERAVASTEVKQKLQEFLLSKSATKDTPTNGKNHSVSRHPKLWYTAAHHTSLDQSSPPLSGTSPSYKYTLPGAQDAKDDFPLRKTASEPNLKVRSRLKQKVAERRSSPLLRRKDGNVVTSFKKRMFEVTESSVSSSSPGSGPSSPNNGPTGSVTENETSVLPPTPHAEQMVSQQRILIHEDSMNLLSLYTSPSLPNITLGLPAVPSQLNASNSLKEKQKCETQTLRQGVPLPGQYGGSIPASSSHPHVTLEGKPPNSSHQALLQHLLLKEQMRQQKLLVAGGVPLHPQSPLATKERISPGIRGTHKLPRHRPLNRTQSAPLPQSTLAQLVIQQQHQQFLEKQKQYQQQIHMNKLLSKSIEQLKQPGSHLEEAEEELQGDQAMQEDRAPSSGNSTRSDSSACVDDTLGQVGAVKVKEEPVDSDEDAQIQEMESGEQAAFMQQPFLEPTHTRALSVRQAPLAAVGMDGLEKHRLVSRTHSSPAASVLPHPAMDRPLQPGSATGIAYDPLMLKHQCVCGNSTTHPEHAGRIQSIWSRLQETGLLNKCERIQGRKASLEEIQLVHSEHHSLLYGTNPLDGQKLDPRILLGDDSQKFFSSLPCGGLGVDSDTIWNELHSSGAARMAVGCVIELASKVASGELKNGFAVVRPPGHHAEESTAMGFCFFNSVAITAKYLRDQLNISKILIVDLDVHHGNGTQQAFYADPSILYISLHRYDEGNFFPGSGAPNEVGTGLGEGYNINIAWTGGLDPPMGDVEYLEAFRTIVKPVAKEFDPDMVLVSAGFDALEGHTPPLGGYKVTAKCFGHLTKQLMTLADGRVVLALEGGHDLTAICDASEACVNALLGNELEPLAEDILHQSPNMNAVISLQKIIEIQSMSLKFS
Summary of the method: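 Isoform enzyme assay run in 10-dose IC50 mode. Compounds were serially diluted 3-fold starting from 50 μM solutions.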

[7] = Cytotoxicity against human MG63 cells assessed as growth inhibition at 0.5 uM treated for 14 days measured on day 14 post last treatment by Alamar Blue assay; type: cell-based; details: mg-63, 336 h
Summary of the method: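 MG-63 sarcosphere-derived cells, 10000 seeded, grown in complete α-MEM to 70% confluence. Then kept in mineralization medium (10 mM β-glycerophosphate, 10−8 M dexamethasone, ascorbic acid 2-phosphate) with continuous compound exposure (0.025–0.5 μM) for 14 days. Viability then read by Alamar Blue.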

Histone deacetylase 3 = Histone deacetylase 3 (Homo sapiens, UniProt O15379); assay: Inhibition of recombinant HDAC3 (unknown origin) by homogeneous fluorescence release assay
Histone deacetylase 3, sequence (O15379 whole entry): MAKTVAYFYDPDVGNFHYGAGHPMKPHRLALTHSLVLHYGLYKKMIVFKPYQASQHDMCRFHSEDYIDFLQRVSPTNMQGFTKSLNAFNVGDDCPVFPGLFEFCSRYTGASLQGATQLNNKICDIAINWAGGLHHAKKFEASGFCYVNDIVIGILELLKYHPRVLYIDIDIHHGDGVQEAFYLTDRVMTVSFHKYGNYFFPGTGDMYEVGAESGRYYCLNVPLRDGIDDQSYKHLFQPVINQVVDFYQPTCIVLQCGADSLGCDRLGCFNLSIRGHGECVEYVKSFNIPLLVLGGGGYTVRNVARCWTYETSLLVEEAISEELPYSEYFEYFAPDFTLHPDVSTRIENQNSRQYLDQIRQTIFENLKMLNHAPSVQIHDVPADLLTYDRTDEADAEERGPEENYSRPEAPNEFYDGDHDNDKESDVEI

Histone deacetylase 11 = target: T2, Histone deacetylase 11 (Homo sapiens, UniProt Q96DB2); assay: Inhibition of recombinant HDAC11 (unknown origin) by homogeneous fluorescence release assay
T2 sequence (Q96DB2 whole entry): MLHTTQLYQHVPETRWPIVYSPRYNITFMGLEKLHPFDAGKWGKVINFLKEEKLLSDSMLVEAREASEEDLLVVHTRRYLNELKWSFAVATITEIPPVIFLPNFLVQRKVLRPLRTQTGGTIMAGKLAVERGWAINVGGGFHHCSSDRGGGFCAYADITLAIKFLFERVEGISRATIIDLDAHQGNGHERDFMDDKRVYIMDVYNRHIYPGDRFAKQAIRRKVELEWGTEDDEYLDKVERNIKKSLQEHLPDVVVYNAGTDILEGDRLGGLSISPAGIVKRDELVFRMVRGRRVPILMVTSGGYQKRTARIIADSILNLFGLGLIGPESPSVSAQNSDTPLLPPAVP

## O=C(CCCCSc1nc(-c2ccc(-c3ccccc3)cc2)cc(=O)[nH]1)NO
HOS [1]
  Activity: Active
MG-63 [2]
  Activity: Dose-dependent effect
[3]
  inhibition: Active
MG-63 [4]
  Activity: Dose-dependent effect
[5]
  inhibition: Active
SK-ES1
  Activity: Dose-dependent effect
A673
  Activity: Dose-dependent effect
HOS [6]
  Activity: Dose-dependent effect
Histone deacetylase 9
  IC50: > 50 µM

## O=C(/C=C/c1ccc(NC(=O)C(Cc2ccccc2)c2ccccc2)cn1)NO (stereo not given)
HOS [1]
  Activity: Active
[7]
  Activity: Toxic
MG-63 [2]
  Activity: Dose-dependent effect
MG-63 [4]
  Activity: Dose-dependent effect
[5]
  inhibition: Active
Histone deacetylase 3
  IC50: 0.08 µM
SK-ES1
  Activity: Dose-dependent effect
A673
  Activity: Dose-dependent effect
Histone deacetylase 11
  IC50: 10.2 µM
HOS [6]
  Activity: Dose-dependent effect
Histone deacetylase 9
  IC50: 10.6 µM

From ChEMBL document CHEMBL3425488, “Novel histone deacetylase inhibitors induce growth arrest, apoptosis, and differentiation in sarcoma cancer stem cells” (J Med Chem, 2015)
